Source: ChEMBL document CHEMBL4330069, “Boosting the efficacy of anti-MRSA β-lactam antibiotics via an easily accessible, non-cytotoxic and orally bioavailable FtsZ inhibitor” (Eur J Med Chem, 2019)
≈ marks a conversion by molar mass, not a printed value.

Tests used:
Type in all cases: functional
Staphylococcus aureus [1] = assay: Synergistic antibacterial activity against multidrug-resistant Staphylococcus aureus isolate 231 assessed as fractional Inhibitory concentration index in presence of meropenem by broth microdilution assay
Method in brief: (§1)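 CLSI broth microdilution run on clinical MRSA isolates with each β-lactam alone, the test agent alone, and the two combined; agents dissolved in DMSO. Growth inhibition was read by eye. FIC index = FIC(compound) + FIC(β-lactam), where each FIC is the MIC in combination divided by the MIC alone. An index ≤0.5 was taken as synergy.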

Staphylococcus aureus [2] = assay: Synergistic antibacterial activity against multidrug-resistant Staphylococcus aureus isolate 774 in presence of amoxicillin by broth microdilution assay
Staphylococcus aureus [3] = assay: Synergistic antibacterial activity against multidrug-resistant Staphylococcus aureus isolate 85 in presence of methicillin by broth microdilution assay
Escherichia coli = assay: Antibacterial activity against Escherichia coli ATCC 25922 by broth microdilution assay
Method in brief: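 Broth microdilution per CLSI guidelines; compounds dissolved in DMSO; single agents tested; growth inhibition read by eye; run in duplicate (table footnote states at least triplicates).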

Staphylococcus aureus [4] = assay: Synergistic antibacterial activity against multidrug-resistant Staphylococcus aureus isolate 1749 in presence of amoxicillin by broth microdilution assay
Method in brief: (§2)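 Clinical MRSA isolate panel; compound and β-lactam tested alone and in combination by CLSI broth microdilution, compounds dissolved in DMSO, growth inhibition scored by eye, run in duplicate. FIC index = FIC(compound) + FIC(drug), each the MIC in combination divided by the MIC alone; an index ≤ 0.5 was called synergy.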

Staphylococcus aureus [5] = assay: Synergistic antibacterial activity against multidrug-resistant Staphylococcus aureus isolate 200 assessed as fractional Inhibitory concentration index in presence of methicillin by broth microdilution assay
Staphylococcus aureus [6] = assay: Synergistic antibacterial activity against multidrug-resistant Staphylococcus aureus isolate 3332 in presence of methicillin by broth microdilution assay
Method in brief: (§3)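 CLSI broth microdilution on clinical MRSA isolates. MICs were measured for the β-lactam alone, the test agent alone and the two combined. Compounds were dissolved in DMSO, and growth inhibition was scored by eye. FIC index is the sum, over both agents, of MIC in combination divided by MIC alone. An FIC index ≤0.5 was taken as synergy.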

Staphylococcus aureus [7] = assay: Synergistic antibacterial activity against multidrug-resistant Staphylococcus aureus isolate 3580 assessed as fractional Inhibitory concentration index in presence of amoxicillin by broth microdilution assay
Staphylococcus aureus [8] = assay: Synergistic antibacterial activity against multidrug-resistant Staphylococcus aureus isolate 231 in presence of cefuroxime by broth microdilution assay; method in brief: as §2
Staphylococcus aureus [9] = assay: Synergistic antibacterial activity against multidrug-resistant Staphylococcus aureus isolate 2728 assessed as fractional Inhibitory concentration index in presence of methicillin by broth microdilution assay
Staphylococcus aureus [10] = assay: Synergistic antibacterial activity against multidrug-resistant Staphylococcus aureus isolate 1717 assessed as fractional Inhibitory concentration index in presence of methicillin by broth microdilution assay; method in brief: as §1
Staphylococcus aureus [11] = assay: Antibacterial activity against multidrug-resistant Staphylococcus aureus isolate 254 by broth microdilution assay
Method in brief: (§4)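 Broth microdilution MIC per CLSI guidelines against clinical MRSA isolates, for β-lactams and test compound alone and in combination. Compounds were dissolved in DMSO. Growth was read by eye, in duplicate. FIC index = FIC(compound) + FIC(drug); synergy defined as FIC index ≤0.5.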

Staphylococcus aureus [12] = assay: Synergistic antibacterial activity against multidrug-resistant Staphylococcus aureus isolate 358 in presence of meropenem by broth microdilution assay
Staphylococcus aureus [13] = assay: Synergistic antibacterial activity against multidrug-resistant Staphylococcus aureus isolate 254 in presence of amoxicillin by broth microdilution assay; method in brief: as §3
Staphylococcus aureus [14] = assay: Synergistic antibacterial activity against multidrug-resistant Staphylococcus aureus isolate 757 in presence of cefuroxime by broth microdilution assay
Staphylococcus aureus [15] = assay: Synergistic antibacterial activity against multidrug-resistant Staphylococcus aureus isolate 256 assessed as fractional Inhibitory concentration index in presence of amoxicillin by broth microdilution assay
Staphylococcus aureus [16] = assay: Synergistic antibacterial activity against multidrug-resistant Staphylococcus aureus isolate 2224 in presence of methicillin by broth microdilution assay; method in brief: as §2
Staphylococcus aureus [17] = assay: Synergistic antibacterial activity against multidrug-resistant Staphylococcus aureus isolate 1402 in presence of meropenem by broth microdilution assay; method in brief: as §2
Staphylococcus aureus [18] = assay: Synergistic antibacterial activity against multidrug-resistant Staphylococcus aureus isolate 2973 in presence of methicillin by broth microdilution assay; method in brief: as §3
Staphylococcus aureus [19] = assay: Synergistic antibacterial activity against multidrug-resistant Staphylococcus aureus isolate 1136 in presence of cloxacillin by broth microdilution assay; method in brief: as §2
Staphylococcus aureus [20] = assay: Synergistic antibacterial activity against multidrug-resistant Staphylococcus aureus isolate 1449 in presence of methicillin by broth microdilution assay; method in brief: as §2
Staphylococcus aureus [21] = assay: Synergistic antibacterial activity against multidrug-resistant Staphylococcus aureus isolate 3267 assessed as fractional Inhibitory concentration index in presence of methicillin by broth microdilution assay
Staphylococcus aureus [22] = assay: Synergistic antibacterial activity against multidrug-resistant Staphylococcus aureus isolate 3411 assessed as fractional Inhibitory concentration index in presence of cloxacillin by broth microdilution assay
Staphylococcus aureus [23] = assay: Synergistic antibacterial activity against multidrug-resistant Staphylococcus aureus isolate 2490 in presence of cloxacillin by broth microdilution assay; method in brief: as §2
Staphylococcus aureus [24] = assay: Synergistic antibacterial activity against multidrug-resistant Staphylococcus aureus isolate 85 in presence of meropenem by broth microdilution assay
Staphylococcus aureus [25] = assay: Synergistic antibacterial activity against multidrug-resistant Staphylococcus aureus isolate 1717 assessed as fractional Inhibitory concentration index in presence of cloxacillin by broth microdilution assay; method in brief: as §1
Staphylococcus aureus [26] = assay: Synergistic antibacterial activity against multidrug-resistant Staphylococcus aureus isolate 2516 in presence of amoxicillin by broth microdilution assay; method in brief: as §2
Staphylococcus aureus [27] = assay: Synergistic antibacterial activity against multidrug-resistant Staphylococcus aureus isolate 774 in presence of cloxacillin by broth microdilution assay
Staphylococcus aureus [28] = assay: Synergistic antibacterial activity against multidrug-resistant Staphylococcus aureus isolate 3411 in presence of cloxacillin by broth microdilution assay
Staphylococcus aureus [29] = assay: Synergistic antibacterial activity against multidrug-resistant Staphylococcus aureus isolate 2728 in presence of cefuroxime by broth microdilution assay; method in brief: as §3
Staphylococcus aureus [30] = assay: Antibacterial activity against multidrug-resistant Staphylococcus aureus isolate 85 by broth microdilution assay; method in brief: as §4
Staphylococcus aureus [31] = assay: Synergistic antibacterial activity against multidrug-resistant Staphylococcus aureus isolate 1717 in presence of methicillin by broth microdilution assay; method in brief: as §2
Staphylococcus aureus [32] = assay: Synergistic antibacterial activity against multidrug-resistant Staphylococcus aureus isolate 417 in presence of amoxicillin by broth microdilution assay
Staphylococcus aureus [33] = assay: Antibacterial activity against multidrug-resistant Staphylococcus aureus ATCC 43300 infected in BALB/C mouse assessed as mouse survival at 50 mg/kg, ip bid measured on day 4 post infection (reference value: 50%)
Staphylococcus aureus [34] = assay: Synergistic antibacterial activity against multidrug-resistant Staphylococcus aureus isolate 2901 assessed as fractional Inhibitory concentration index in presence of cefuroxime by broth microdilution assay
Staphylococcus aureus [35] = assay: Synergistic antibacterial activity against multidrug-resistant Staphylococcus aureus isolate 2919 in presence of cefuroxime by broth microdilution assay; method in brief: as §3
Staphylococcus aureus [36] = assay: Antibacterial activity against multidrug-resistant Staphylococcus aureus isolate 1402 by broth microdilution assay; method in brief: as §4

For `CCCCCCCCCNc1ccc(F)c(C(N)=O)c1F`, the “fractional inhibitory concentration index (FICI)” value (Staphylococcus aureus [1]) was 0.6, the MIC (Staphylococcus aureus [2]) was 8 µg/mL and the MIC (Staphylococcus aureus [3]) was 4 µg/mL. The MIC (Escherichia coli) was over 64 µg/mL, the MIC (Staphylococcus aureus [4]) was 2 µg/mL and the “fractional inhibitory concentration index (FICI)” value (Staphylococcus aureus [5]) was 0.3. The MIC (Staphylococcus aureus [6]) was 4 µg/mL, the “fractional inhibitory concentration index (FICI)” value (Staphylococcus aureus [7]) was 0.3 and the MIC (Staphylococcus aureus [8]) was 4 µg/mL. For the same molecule, the “fractional inhibitory concentration index (FICI)” value (Staphylococcus aureus [9]) was 0.2, the “fractional inhibitory concentration index (FICI)” value (Staphylococcus aureus [10]) was 1.1 and the MIC (Staphylococcus aureus [11]) was 16 µg/mL (≈ 53.6 µM). It also gave an MIC (Staphylococcus aureus [12]) of 16 µg/mL, an MIC (Staphylococcus aureus [13]) of 8 µg/mL and an MIC (Staphylococcus aureus [14]) of 2 µg/mL. For the same molecule, the “fractional inhibitory concentration index (FICI)” value (Staphylococcus aureus [15]) was 0.1, the MIC (Staphylococcus aureus [16]) was 2 µg/mL and the MIC (Staphylococcus aureus [17]) was 4 µg/mL. The MIC (Staphylococcus aureus [18]) was 4 µg/mL, the MIC (Staphylococcus aureus [19]) was 2 µg/mL and the MIC (Staphylococcus aureus [20]) was 2 µg/mL. For the same molecule, the “fractional inhibitory concentration index (FICI)” value (Staphylococcus aureus [21]) was 0.1, the “fractional inhibitory concentration index (FICI)” value (Staphylococcus aureus [22]) was 0.5 and the MIC (Staphylococcus aureus [23]) was 1 µg/mL. The MIC (Staphylococcus aureus [24]) was 8 µg/mL, the “fractional inhibitory concentration index (FICI)” value (Staphylococcus aureus [25]) was 2.5 and the MIC (Staphylococcus aureus [26]) was 8 µg/mL. For the same molecule, the MIC (Staphylococcus aureus [27]) was 1 µg/mL, the MIC (Staphylococcus aureus [28]) was 1 µg/mL and the MIC (Staphylococcus aureus [29]) was 2 µg/mL. For the same molecule, the MIC (Staphylococcus aureus [30]) was 1020 µg/mL (≈ 3430 µM), the MIC (Staphylococcus aureus [31]) was 2 µg/mL and the MIC (Staphylococcus aureus [32]) was 8 µg/mL. The Activity (Staphylococcus aureus [33]) was 40%, the “fractional inhibitory concentration index (FICI)” value (Staphylococcus aureus [34]) was 0.1 and the MIC (Staphylococcus aureus [35]) was 2 µg/mL. For the same molecule, the MIC (Staphylococcus aureus [36]) was 4 µg/mL (≈ 13.4 µM).
